Reference: ChEMBL document CHEMBL4393663, “Targeting gliomas with triazene-based hybrids: Structure-activity relationship, mechanistic study and stability” (Eur J Med Chem, 2019)
Activity calls are given as the source filed them. The calls are words filed in the database; no cut-off is given here.

Key:
[1] = target: T1, Histone deacetylase (Homo sapiens) (UniProt Q13547+O15379+Q9UBN7+Q92769+Q9UQL6+Q8WUI4+Q9BY41+Q96DB2+P56524+Q9UKV0+Q969S8); assay: Inhibition of HDAC in human HeLa nuclear extract assessed as enzyme residual activity at 25 uM using Boc-Lys(acetyl)-AMC as substrate and measured after 15 mins by fluorescence assay relative to control; type: cell-free
Summary of the method: (§1)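 Fluorometric HDAC activity kit with HeLa nuclear extract as enzyme source; compounds from 20 mM DMSO stock, tested in duplicate. Deacetylated substrate treated with lysine developer; fluorescence read after 15 min at ex 360/em 460 nm.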

[2] = Stability of the compound in PBS buffer at pH 7.4 assessed as half life by HPLC analysis; type: physicochemical
GL261 [3] = assay: Cytotoxicity against mouse GL261 cells assessed as reduction in cell viability incubated for 48 hrs by MTS assay; type: functional, cell-based; settings: GL261, 48 h
[4] = Octanol-phosphate buffered saline distribution coefficient, log D of compound at pH 7.4 at 1 mg shake for 30 mins and measured after 48 hrs by HPLC analysis; type: physicochemical
[5] = Stability in 80% human plasma assessed as half life by HPLC analysis; type: ADME, cell-free
Summary of the method: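 Plasma pooled from 13 donors (heparin), stored at −18 °C, thawed slowly, diluted to 80% v/v with 10 mM PBS pH 7.4 at 37 °C; compound added from 10 mM acetonitrile stock; aliquots taken over time, centrifuged 12000 rpm 10 min, supernatant analyzed by HPLC for half-life; duplicate or triplicate runs.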

[6] = target: T1, Histone deacetylase (Homo sapiens); assay: Inhibition of HDAC in human HeLa nuclear extract assessed as enzyme residual activity at 6.25 uM using Boc-Lys(acetyl)-AMC as substrate and measured after 15 mins by fluorescence assay relative to control; type: cell-free; summary of the method: as §1
[7] = target: T1, Histone deacetylase (Homo sapiens); assay: Inhibition of HDAC in human HeLa nuclear extract assessed as enzyme residual activity at 100 uM using Boc-Lys(acetyl)-AMC as substrate and measured after 15 mins by fluorescence assay relative to control; type: cell-free; summary of the method: as §1
GL261 [8] = assay: Antiinvasive activity in mouse GL261 cells assessed as reduction in cell migration at 10 uM preincubated for 48 hrs and measured after 6 hrs by giemsa staining based Boyden chamber assay; type: functional
SH-SY5Y [9] = assay: Induction of apoptosis in human SH-SY5Y cells assessed as reduction in cell viability at 10 uM incubated for 48 hrs by annexinV-PE/7-AAD staining based flow cytometric analysis; type: functional
Summary of the method: (§2)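 SH-SY5Y cells grown on poly-D-lysine/laminin, differentiated 7 days with 10 µM retinoic acid, then exposed 48 h. Adherent plus floating cells pooled, resuspended in PBS/1% BSA, stained annexin V-PE/7-AAD and counted by flow cytometry into viable, early apoptotic, late apoptotic/necrotic; two readings per sample; three independent experiments in duplicate.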

GL261 [10] = assay: Induction of morphological changes in mouse GL261 cells assessed as decrease in cell aspect ratio at 10 uM incubated for 48 hrs by Hoechst 33258 staining based fluorescence microscopic analysis; type: functional
Summary of the method: (§3)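 After 48 h exposure, GL261 cells on coverslips fixed in 4% paraformaldehyde, permeabilized (0.1% Triton X-100), blocked 30 min, stained with Alexa Fluor-594 phalloidin and Hoechst 33258; ten random fields at 630×; circularity (4π·area/perimeter²) and aspect ratio traced manually on ≥120 cells per condition; three independent experiments.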

GL261 [11] = assay: Induction of morphological changes in mouse GL261 cells assessed as increase in cell circularity at 10 uM incubated for 48 hrs by Hoechst 33258 staining based fluorescence microscopic analysis; type: functional; summary of the method: as §3
SH-SY5Y [12] = assay: Induction of apoptosis in human SH-SY5Y cells assessed as increase in early apoptotic cells at 10 uM incubated for 48 hrs by annexinV-PE/7-AAD staining based flow cytometric analysis; type: functional, cell-based; summary of the method: as §2
SH-SY5Y [13] = assay: Induction of apoptosis in human SH-SY5Y cells assessed as increase in late necrotic cells at 10 uM incubated for 48 hrs by annexinV-PE/7-AAD staining based flow cytometric analysis; type: functional, cell-based; summary of the method: as §2
GL261 [14] = assay: Cytotoxicity against mouse GL261 cells assessed as reduction in cell viability at 0.1 to 100 uM incubated for 48 hrs by MTS assay; type: functional, cell-based
[15] = Drug metabolism assessed as Zn2+-mediated compound decomposition by measuring aniline formation at 33 uM measured at 30 mins interval for 12 hrs by UV-vis spectrophotometric analysis
Summary of the method: (§4)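 Decomposition monitored by UV-Vis spectroscopy in methanolic solutions containing Cu2+ or Zn2+.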

[16] = Drug metabolism assessed as Cu2+-mediated compound decomposition by measuring aniline formation at 33 uM measured at 1 min interval for 30 mins by UV-Vis spectrophotometric analysis; summary of the method: as §4
GL261 [17] = assay: Induction of apoptosis in mouse GL261 cells assessed as increase in necrotic cells at 10 uM incubated for 48 hrs by annexinV-PE/7-AAD staining based flow cytometric analysis; type: functional, cell-based
Summary of the method: (§5)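 GL261 cells exposed 48 h; trypsinized adherent cells combined with medium cells, pelleted, resuspended in PBS/1% BSA, stained with annexin V-PE/7-AAD; flow cytometry gating viable (both negative), early apoptotic (annexin+/7-AAD−), late apoptotic/dead (both positive); two readings per sample; three independent experiments in duplicate.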

GL261 [18] = assay: Induction of apoptosis in mouse GL261 cells assessed as increase in late apoptotic cells at 10 uM incubated for 48 hrs by annexinV-PE/7-AAD staining based flow cytometric analysis; type: functional, cell-based; summary of the method: as §5
GL261 [19] = assay: Induction of apoptosis in mouse GL261 cells assessed as increase in early apoptotic cells at 10 uM incubated for 48 hrs by annexinV-PE/7-AAD staining based flow cytometric analysis; type: functional, cell-based; summary of the method: as §5
GL261 [20] = assay: Induction of apoptosis in mouse GL261 cells assessed as reduction in cell viability at 10 uM incubated for 48 hrs by annexinV-PE/7-AAD staining based flow cytometric analysis; type: functional; summary of the method: as §5
[21] = Stability of compound in PBS buffer at pH 7.4 at 10^-5 M measured 5 min for 60 mins in presence of N-acetylcysteine by UV-Vis spectrophotometric analysis; type: physicochemical; settings: pH 7.4, 1 h, 10 µM
[22] = Induction of alkylation in 5'-GGGAGA-3' single stranded DNA (unknown origin) at ssDNA to compound concentration ratio of 1:3 to 1:250M incubated for 7 days by ESI-MS analysis
Summary of the method: (§6)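 Single-stranded oligonucleotide incubated with the compound in 10 mM ammonium bicarbonate buffer, pH 8.3, at 37 °C. Aliquots were taken at intervals and extracted three times with ethyl acetate, then centrifuged. The aqueous phase was analysed by flow-injection ESI(−) HRMS in 50:50 water/acetonitrile with 0.1% formic acid. Run in triplicate.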

[23] = Stability of the compound in PBS buffer at pH 7.4 at 10^-5 M measured 5 min for 60 mins in presence of glutathione by UV-Vis spectrophotometric analysis; type: physicochemical; settings: pH 7.4, 1 h, 10 µM
[24] = target: T1, Histone deacetylase (Homo sapiens); assay: Inhibition of HDAC in human HeLa nuclear extract assessed as enzyme residual activity at 100 nM using Boc-Lys(acetyl)-AMC as substrate and measured after 15 mins by fluorescence assay relative to control; type: cell-free; summary of the method: as §1
[25] = target: T1, Histone deacetylase (Homo sapiens); assay: Inhibition of HDAC in human HeLa nuclear extract assessed as enzyme residual activity at 1 uM using Boc-Lys(acetyl)-AMC as substrate and measured after 15 mins by fluorescence assay relative to control; type: cell-free; summary of the method: as §1
[26] = target: T1, Histone deacetylase (Homo sapiens); assay: Inhibition of HDAC in human HeLa nuclear extract assessed as enzyme residual activity at 10 nM using Boc-Lys(acetyl)-AMC as substrate and measured after 15 mins by fluorescence assay relative to control; type: cell-free; summary of the method: as §1
[27] = Drug metabolism assessed as Zn2+-mediated compound decomposition by measuring aniline formation 33 uM measured at 1 min interval for 30 mins by UV-Vis spectrophotometric analysis; summary of the method: as §4
[28] = Induction of alkylation in 5'-GGGAGA-3' single stranded DNA (unknown origin) at ssDNA to compound concentration ratio of 1:250M incubated for 1 hr by ESI-MS analysis; summary of the method: as §6

| Activity [1] | half-life [2] | logD at 30 min [4] | half-life [5] | Activity [6] | Activity [7] | Compound | IC50 (GL261 [3]) | further results |
| --- | --- | --- | --- | --- | --- | --- | --- | --- |
| 85.8% | 27.3 h | 4.62 | > 40 h | 93% | 66.4% | CCCC(CCC)C(=O)N(C)/N=N/c1ccc(Cl)cc1 | 58.4 µM |  |
| 92.7% | > 40 h | 2.95 | 13.9 h | 95.9% | 77.6% | CC(C)C(=O)N(C)/N=N/c1ccc(C#N)cc1 | > 100 µM | Activity (GL261 [14]): inactive |
| 72.5% | > 40 h | 3.19 | 15.2 h | 97.1% | 54.9% | CCCC(=O)N(C)/N=N/c1ccc(C#N)cc1 | > 100 µM | Drug metabolism [27]: Metabolite not detected; Drug metabolism [16]: Metabolite not detected; Activity (GL261 [14]): inactive |
| 79.8% | 34.1 h | 4.95 | > 40 h | 88.3% | 55.3% | CCCC(CCC)C(=O)N(C)/N=N/c1ccc(C(=O)OCC)cc1 | > 100 µM | Drug metabolism [27]: Metabolite not detected; Drug metabolism [16]: Metabolite not detected |
| 94.8% | > 40 h | 4.56 | > 40 h | 98.6% | 85.8% | CCCC(CCC)C(=O)N(C)/N=N/c1ccc(C(C)=O)cc1 | 47 µM |  |
| 93.5% | 31.3 h | 4.98 | > 40 h | 94.5% | 89% | CCCC(CCC)C(=O)N(C)/N=N/c1ccc(C)cc1 | > 100 µM |  |

More lines, now with the values behind:

| Compound | Activity [1] | half-life [2] | logD at 30 min [4] | half-life [5] | Activity [6] | Activity [7] | IC50 (GL261 [3]) | further results |
| --- | --- | --- | --- | --- | --- | --- | --- | --- |
| Cn1nnc2c(C(N)=O)ncn2c1=O [TEMOZOLOMIDE] |  | 2 h |  |  |  |  | > 100 µM | Activity (GL261 [8]): Active; Activity (SH-SY5Y [9]): Active; Activity (GL261 [10]): inactive; Activity (GL261 [11]): inactive; Activity (SH-SY5Y [12]): Active; Activity (SH-SY5Y [13]): Active |
| CCCC(CCC)C(=O)N(C)/N=N/c1ccc(Br)cc1 | 95.6% | 30.4 h | 4.81 | > 40 h | 98.9% | 82.5% | 80.6 µM |  |
| CCOC(=O)c1ccc(/N=N/NC)cc1 |  |  |  |  |  |  |  | Drug metabolism [15]: Metabolite detected; Drug metabolism [16]: Metabolite detected |
| CCCC(CCC)C(=O)N(C)/N=N/c1ccc(C(N)=O)cc1 | 91.6% | > 40 h | 3.68 | > 40 h | 90.5% | 79.8% | 11.9 µM | Activity (GL261 [17]): Active; Activity (GL261 [8]): Active; Activity (SH-SY5Y [9]): Active; Activity (GL261 [10]): Active; Activity (GL261 [18]): Active; Activity (GL261 [19]): Active; Activity (GL261 [11]): Active; Activity (SH-SY5Y [12]): Active; Activity (SH-SY5Y [13]): Active; Activity (GL261 [20]): Active |
| CCCC(CCC)C(=O)N(C)/N=N/c1ccc(C#N)cc1 | 98% | > 40 h | 4.84 | > 40 h | 99.1% | 94.6% | > 100 µM | Stability [21]: Stable; Activity (GL261 [8]): Active; Activity [22]: inactive; Activity (SH-SY5Y [9]): Active; Activity (GL261 [10]): Active; Activity (GL261 [19]): Active; Activity (GL261 [11]): Active; Activity (SH-SY5Y [12]): Active; Stability [23]: Stable; Activity (SH-SY5Y [13]): Active; Activity (GL261 [20]): Active |
| O=C(/C=C/c1ccc2c(c1)C(=O)CC1(CCN(Cc3ccccc3)CC1)C2)NO |  |  |  |  |  |  |  | Activity [24]: 52.4%; Activity [25]: 10.9%; Activity [26]: 91% |
| CCC(CC)C(=O)N(C)/N=N/c1ccc(C#N)cc1 | 97.2% | > 40 h | 3.76 | > 40 h | 97.7% | 95.1% | > 100 µM | Activity (GL261 [14]): inactive |
| CCCC(CCC)C(=O)N(C)/N=N/c1ccc(C(=O)OC)cc1 | 97.3% | 31.4 h | 4.7 | > 40 h | 92.9% | 92.7% | 6.7 µM | Activity (GL261 [8]): Active; Activity (SH-SY5Y [9]): Active; Activity (GL261 [10]): Active; Activity (GL261 [19]): Active; Activity (GL261 [11]): Active; Activity (SH-SY5Y [12]): Active; Activity (SH-SY5Y [13]): Active; Activity (GL261 [20]): Active |
| CN=NNc1ccc(C#N)cc1 |  |  |  |  |  |  |  | Drug metabolism [15]: Metabolite detected; Drug metabolism [16]: Metabolite detected; Activity [28]: Active |
